# Measured values gathered from unrelated publications.
# Lines come from different studies, so protocols differ.
# Target: MAP/microtubule affinity-regulating kinase 4 (MARK4, Homo sapiens, UniProt Q96L34)
# One construct used (Q96L34 1-752): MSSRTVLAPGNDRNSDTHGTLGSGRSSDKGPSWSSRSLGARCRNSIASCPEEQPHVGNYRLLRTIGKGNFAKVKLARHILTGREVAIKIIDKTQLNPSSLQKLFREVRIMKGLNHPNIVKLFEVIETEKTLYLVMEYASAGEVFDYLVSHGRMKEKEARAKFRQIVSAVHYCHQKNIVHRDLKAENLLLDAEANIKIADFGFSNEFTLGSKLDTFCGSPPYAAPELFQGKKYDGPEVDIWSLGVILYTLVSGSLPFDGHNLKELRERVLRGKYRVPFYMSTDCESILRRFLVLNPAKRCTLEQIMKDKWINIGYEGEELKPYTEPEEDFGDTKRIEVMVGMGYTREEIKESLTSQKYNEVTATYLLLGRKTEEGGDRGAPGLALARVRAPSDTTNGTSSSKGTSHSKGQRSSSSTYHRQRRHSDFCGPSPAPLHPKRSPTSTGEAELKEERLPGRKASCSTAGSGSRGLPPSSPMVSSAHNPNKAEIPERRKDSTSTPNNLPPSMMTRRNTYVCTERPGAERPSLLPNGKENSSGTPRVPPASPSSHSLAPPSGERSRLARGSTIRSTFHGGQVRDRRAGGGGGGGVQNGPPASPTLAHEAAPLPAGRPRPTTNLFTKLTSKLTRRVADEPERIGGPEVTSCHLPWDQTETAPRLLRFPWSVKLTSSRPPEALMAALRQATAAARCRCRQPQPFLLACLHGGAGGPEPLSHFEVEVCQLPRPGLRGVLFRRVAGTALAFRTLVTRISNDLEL
test,setting,endpoint,value,SMILES
"cell-free assay, competition with immobilised ligand",1 µM,remaining binding,96%,O=C(O)[C@H]1[C@H](Cn2nnc3ccccc3c2=O)CC[C@@H]1C(=O)c1ccc(OCCC2CCOCC2)cc1
"enzyme activity, inhibitor, radiometric",1 µM,activity vs control,91%,FC(F)(F)Oc1cccc(-c2cnc3ccc(-c4ccncc4)nn23)c1
"enzyme activity, inhibitor, radiometric",1 µM,remaining activity,68%,c1cc(CN2CCOCC2)cc(Nc2nccc(NCCc3cnc[nH]3)n2)c1
"cell-free assay, competition with immobilised ligand",1 µM,remaining binding,93%,CCCCN(CCCC)C(=O)CN1C[C@@H](c2cc(OC)c3c(c2)OCO3)[C@H](C(=O)O)[C@H]1CC(C)(C)CCC
"enzyme activity, inhibitor, radiometric",1 µM,remaining activity,27%,Cc1nn(CC(F)(F)F)cc1Nc1ncc(Br)c(NCCCNC(=O)C2CCC2)n1
"enzyme activity, inhibitor",1 µM,inhibition,< 20%,CCCS(=O)(=O)Nc1ccc(F)c(C(=O)c2c[nH]c3ncc(-c4ccc(Cl)cc4)cc23)c1F
binding,1 µM,remaining binding,100%,C[C@H]1CCN(c2nccc(-c3cnn4ncccc34)n2)C1
cell-free assay,0.5 µM,remaining signal,78.4%,O=C1Nc2ccc(Cl)cc2C1=Cc1cc(Cl)c(O)c(Cl)c1
"enzyme activity, inhibitor, radiometric",1 µM,remaining activity,7%,O=C(NCCCNc1nc(Nc2cccc(NC(=O)N3CCCC3)c2)ncc1C1CC1)C1CCC1
"cell-free assay, competition with immobilised ligand",1 µM,remaining binding,100%,CN1CCN(c2cnc3c(C4CCN(C(=O)c5ccc(OC(F)(F)F)cc5N)CC4)ncnc3c2)CC1
"enzyme activity, inhibitor",5 µM,remaining activity,108%,O=C(Nc1cnn(-c2csc(C(=O)NC3COC3)c2)c1)Nc1ccccc1Cl
"enzyme activity, inhibitor, radiometric",1 µM,remaining activity,98%,NS(=O)(=O)c1ccc(CNc2nc(Nc3cccc(CN4CCOCC4)c3)ncc2C2CC2)cc1
"enzyme activity, inhibitor",10 µM,remaining activity,108%,Oc1cccc(-c2nc(N3CCOCC3)c3oc4ncccc4c3n2)c1
"cell-free assay, competition with immobilised ligand",1 µM,remaining binding,100%,C[C@@H](c1cccc(C#N)c1)n1cc(Cl)cc(C(N)=O)c1=N
"enzyme activity, inhibitor, radiometric",1 µM,remaining activity,100%,Cc1nn(CC(F)(F)F)cc1Nc1ncc(C2CC2)c(NCCCNC(=O)C2CCC2)n1
"enzyme activity, inhibitor",1 µM,inhibition,-1%,COc1cc2ncnc(Nc3ccc(Oc4ccccc4)c(C)c3C)c2cc1OC
"enzyme activity, inhibitor, radiometric",1 µM,remaining activity,4%,c1cc(CN2CCOCC2)cc(Nc2ncc(C3CC3)c(NCCc3c[nH]cn3)n2)c1
"cell-free assay, competition with immobilised ligand",1 µM,remaining binding,92%,COc1ccc2c(c1)O[C@@H](c1ccc(OC)c(OC)c1)C[C@H]2NC(=O)C1(c2ccc3c(c2)OC(F)(F)O3)CC1
"enzyme activity, inhibitor",0.1 µM,inhibition,-2.4%,CC/C(=N\NC(=O)NCc1cccc(O)c1)c1ccc(O)c(C)c1O
"binding, competition with immobilised ligand",1 µM,remaining binding,100%,O=C(N[C@H]1CCCCC/C=C\C2C[C@@]2(C(=O)O)NC(=O)[C@@H]2C[C@@H](Oc3ccncc3)CN2C1=O)OC1CCCC1 (stereo partly shown)
cell-free assay,0.5 µM,remaining signal,62.5%,N#CCCc1ccc2c(c1)-c1[nH]c3ccc([N+](=O)[O-])cc3c1CC(=O)N2
"enzyme activity, inhibitor",1 µM,activity vs control,74%,COc1cc(/C=C/C(=O)CC(=O)/C=C/c2ccc(O)c(OC)c2)ccc1O
cell-free assay,0.5 µM,remaining signal,98.2%,O=C1NC(=O)c2cc(Nc3ccc(F)cc3)c(Nc3ccc(F)cc3)cc21
"cell-free assay, competition with immobilised ligand",1 µM,remaining binding,76%,O=C(Nc1cccnn1)N1CCC(=Cc2cccc(Oc3ccc(C(F)(F)F)cn3)c2)CC1
"enzyme activity, inhibitor, radiometric",1 µM,remaining activity,110%,Cc1nn(CC(F)(F)F)cc1Nc1ncc(C2CC2)c(NCc2ccc(S(N)(=O)=O)cc2)n1
